Source: ChEMBL document CHEMBL4359898, “Pyrazolo-benzothiazole hybrids: Synthesis, anticancer properties and evaluation of antiangiogenic activity using in vitro VEGFR-2 kinase and in vivo transgenic zebrafish model” (Eur J Med Chem, 2019)

Key:
U-87 MG = experiment: Cytotoxicity against human U87MG cells assessed as reduction in cell viability incubated for 72 hrs by MTT assay
PC-3 = experiment: Cytotoxicity against human PC3 cells assessed as reduction in cell viability incubated for 72 hrs by MTT assay; conditions: PC-3, 72 h
HT-29 = experiment: Cytotoxicity against human HT-29 cells assessed as reduction in cell viability incubated for 72 hrs by MTT assay; conditions: HT-29, 72 h
HEK-293T = experiment: Cytotoxicity against HEK293T cells assessed as reduction in cell viability incubated for 72 hrs by MTT assay; conditions: Homo sapiens
A549 = experiment: Cytotoxicity against human A549 cells assessed as reduction in cell viability incubated for 72 hrs by MTT assay; conditions: A549, 72 h
Danio rerio = experiment: Antiangiogenic activity in transgenic fli1a:EGFP-tagged zebrafish embryo assessed as reduction in intersegmental vessel sprouting at 0.1 to 1 uM administered from 24 hrs post fertilization and measured after 72 hrs by fluorescence microscopy relative to control; assay type: functional; design: scale not given: the % may be the effect or the level left
Summary of the method: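 Embryos staged after natural spawning and kept in E3 medium at 28.5 °C. At 1 dpf, 10 embryos per well were placed in E3 containing compound at […] and incubated 72 h at 28.5 °C. Untreated and 1% DMSO vehicle controls were included. Larvae were anaesthetised with 0.01% tricaine and mounted in 1% low-melt agarose. ISVs were imaged in the green channel, and % defective ISVs was counted manually.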

| SMILES | IC50 (U-87 MG) | IC50 (PC-3) | IC50 (HT-29) | IC50 (HEK-293T) | IC50 (A549) | Activity (Danio rerio) |
| --- | --- | --- | --- | --- | --- | --- |
| O=C(Nc1nc2ccc(Cl)cc2s1)c1cn(-c2ccccc2)nc1-c1ccc(Cl)cc1 | 5.87 µM | 3.23 µM | 4.55 µM | 15.7 µM | 4.36 µM |  |
| CNC(=O)c1ccccc1Sc1ccc2c(/C=C/c3ccccn3)n[nH]c2c1 [AXITINIB] |  |  |  |  |  | 63.1 - 90.4% |
| O=C(Nc1nc2ccccc2s1)c1cn(-c2ccccc2)nc1-c1ccccc1 | 8.96 µM | 10.4 µM | 16.8 µM | > 50 µM | 13.5 µM |  |
| O=C(Nc1nc2ccc(F)cc2s1)c1cn(-c2ccccc2)nc1-c1ccc(F)cc1 | 12.5 µM | 5.26 µM | 4.16 µM | 16.7 µM | 6.65 µM |  |
| O=C(Nc1nc2ccc(Cl)cc2s1)c1cn(-c2ccccc2)nc1-c1ccccc1 | 4.98 µM | 3.69 µM | 7.81 µM | 21.3 µM | 7.67 µM |  |
| COc1ccc(-c2nn(-c3ccccc3)cc2C(=O)Nc2nc3ccc(F)cc3s2)cc1 | 8.99 µM | 4.93 µM | 5.56 µM | 15.4 µM | 7.56 µM |  |
| O=C(Nc1nc2ccc(F)cc2s1)c1cn(-c2ccccc2)nc1-c1ccccc1 | 5.57 µM | 3.25 µM | 9.8 µM | 17.6 µM | 10.2 µM |  |
| O=C(Nc1nc2ccc(F)cc2s1)c1cn(-c2ccccc2)nc1-c1ccc(Cl)cc1 | 7.77 µM | 5.79 µM | 4.97 µM | > 50 µM | 8.86 µM |  |
| O=C(Nc1nc2ccccc2s1)c1cn(-c2ccccc2)nc1-c1ccc(F)cc1 | 10.7 µM | 7.13 µM | 9.06 µM | 33.4 µM | 9.01 µM |  |
| COc1ccc(-c2nn(-c3ccccc3)cc2C(=O)Nc2nc3ccc(Cl)cc3s2)cc1 | 8.71 µM | 6.51 µM | 6.57 µM | 12.6 µM | 4.71 µM |  |
